# Measured values taken from ChEMBL document CHEMBL4007408, “Identification of Novel Triazole-Based Nicotinamide Phosphoribosyltransferase (NAMPT) Inhibitors Endowed with Antiproliferative and Antiinflammatory Activity” (J Med Chem, 2017).
# Active and inactive are the calls of the source. The calls are words filed in the database; no cut-off is given here.
# Assays:
# [1] = Half life in athymic Nu/Nu Harlan mouse at 10 mg/kg, iv administered as single dose up to 24 hrs by LC-ESI-MS analysis; assay type: ADME, organism-based; conditions: in vivo
# [2] = test system: Mus musculus; test: In vivo inhibition of NAMPT in DNBS-induced BALB/c mouse colitis model assessed as reduction in loss of body weight at 20 mg/kg, ip bid administered for 3 days post DNBS challenge; assay type: functional, organism-based
# [3] = test system: SH-SY5Y; test: Cytotoxicity against human SH-SY5Y cells assessed as reduction in cell viability after 56 hrs by MTT assay; assay type: functional, cell-based; conditions: Homo sapiens, SH-SY5Y, 56 h; read-out: EC50
# [4] = test system: Fibrosarcoma cell; test: Antitumor activity against mouse fibrosarcoma cells allografted in athymic nu/nu Harlan mouse
# [5] = test system: A2780; test: Antitumor activity against human A2780 cells xenografted in athymic nu/nu Harlan mouse assessed as reduction in tumor growth at 10 mg/kg, ip bid administered for 8 consecutive days; assay type: functional, organism-based
# [6] = test system: Mus musculus; test: In vivo inhibition of NAMPT in DNBS-induced BALB/c mouse colitis model assessed as reduction in neutrophil infiltration by measuring myeloperoxidase levels at 20 mg/kg, ip bid administered for 3 days post DNBS challenge by ELISA; assay type: functional, organism-based
# [7] = test system: Liver; test: Drug metabolism in human liver microsomes assessed as pyridine N-oxidation after 60 mins in presence of NADPH-regenerating system by LC-UV analysis; assay type: ADME, microsome; conditions: 1 h
# Outline: (§1)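 Metabolites were characterized by LC-ESI-MSn on supernatants of 60 min, 37 °C incubations. Each used 50 μM substrate with rat or human liver microsomes (1.0 mg/ml protein) in 50 mM Tris-HCl pH 7.4 with 3.3 mM MgCl2, 1% acetonitrile and an NADPH-regenerating system. Reactions were quenched with cold acetonitrile and centrifuged.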
# [8] = Volume of distribution in athymic Nu/Nu Harlan mouse at 10 mg/kg, iv administered as single dose up to 24 hrs by LC-ESI-MS analysis; assay type: ADME, organism-based; conditions: in vivo
# [9] = test system: Mus musculus; test: Drug metabolism in athymic Nu/Nu Harlan mouse blood assessed as N-oxide metabolite formation at 10 mg/kg, iv administered as single dose up to 24 hrs by LC-ESI-MS analysis; assay type: ADME, organism-based; conditions: in vivo
# [10] = Stability in Wistar Han rat liver microsomes assessed as mixed function oxidase mediated compound cleavage after 60 mins in presence of NADPH-regenerating system by LC-UV analysis; assay type: ADME; conditions: 1 h
# Outline: (§2)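 Substrate at 50 μM final, with rat or human liver microsomes at 1.0 mg/ml protein, in 50 mM Tris-HCl pH 7.4. Mix held 3.3 mM MgCl2, 1% acetonitrile and an NADPH-regenerating system (1.3 mM β-NADP, 3.3 mM glucose 6-phosphate, 0.4 U/ml G6PDH). Shaken 60 min at 37 °C, stopped with ice-cold acetonitrile. LC-UV gave % residual substrate versus a no-microsome control, mean of two replicates.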
# [11] = AUC in athymic Nu/Nu Harlan mouse at 10 mg/kg, iv administered as single dose up to 24 hrs by LC-ESI-MS analysis; assay type: ADME, organism-based; parameters: time < 24 hr, dose 10 mg/kg, route intravenous; conditions: in vivo
# [12] = molecular target: Nicotinamide phosphoribosyltransferase (Mus musculus, UniProt Q99KQ4); test: Inhibition of recombinant mouse NAMPT expressed in bacterial expression system using nicotinamide as substrate after 1 hr by fluorescence based NMNAT-3 enzyme coupled assay; conditions: read-out: IC50
# Sequence of Nicotinamide phosphoribosyltransferase (Mus musculus, UniProt Q99KQ4) (Q99KQ4 whole entry): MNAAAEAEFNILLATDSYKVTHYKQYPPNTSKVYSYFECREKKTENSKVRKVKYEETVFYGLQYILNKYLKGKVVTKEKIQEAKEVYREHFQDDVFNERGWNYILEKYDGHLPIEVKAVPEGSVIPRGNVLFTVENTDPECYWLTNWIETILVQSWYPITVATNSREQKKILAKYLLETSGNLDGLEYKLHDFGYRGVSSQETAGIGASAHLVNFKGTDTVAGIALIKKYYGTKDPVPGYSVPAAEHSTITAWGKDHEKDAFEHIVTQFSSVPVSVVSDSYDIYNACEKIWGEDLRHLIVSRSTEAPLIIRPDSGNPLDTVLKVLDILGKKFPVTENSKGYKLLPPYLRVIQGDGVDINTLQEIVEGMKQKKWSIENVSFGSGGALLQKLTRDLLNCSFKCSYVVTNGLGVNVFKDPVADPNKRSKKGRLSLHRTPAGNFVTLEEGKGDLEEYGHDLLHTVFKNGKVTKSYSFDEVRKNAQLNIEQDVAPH
# [13] = test system: Liver; test: Drug metabolism in Wistar Han rat liver microsomes assessed as pyridine N-oxidation after 60 mins in presence of NADPH-regenerating system by LC-UV analysis; assay type: ADME, microsome; conditions: 1 h; outline: as §1
# [14] = test system: Liver; test: Stability in human liver microsomes after 60 mins by LC-ESI-MS analysis; assay type: ADME, microsome; conditions: 1 h
# [15] = Drug metabolism in human liver microsomes assessed as mixed function oxidase mediated compound cleavage by measuring compound remaining after 60 mins in presence of NADPH-regenerating system by LC-UV analysis; assay type: ADME; conditions: read-out: Stability; outline: as §2
# [16] = test system: A2780; test: Cytotoxicity against human A2780 cells assessed as reduction in cell viability; assay type: functional, cell-based
# [17] = Apparent aqueous solubility of the compound; assay type: physicochemical; conditions: buffer
# Outline: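 Kinetic solubility was measured by filtration. Compound from a 10 mM DMSO stock was diluted in PBS pH 7.4 to nominal 500 and 200 μM, shaken 90 min at room temperature and filtered. Filtrate was diluted 4:1 with acetonitrile and absorbance read at 260/280 nm. Concentration came from a calibration curve (3.13–500 μM in 80:20 PBS/acetonitrile, 5% DMSO; r2 >0.85) × 1.25. Run in duplicate.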
# [18] = test system: Mammary cancer cell; test: Antitumor activity against mouse mammary cancer cells allografted in athymic nu/nu Harlan mouse
# [19] = test system: Liver; test: Stability in Wistar Han rat liver microsomes after 60 mins by LC-ESI-MS analysis; assay type: ADME, microsome; conditions: 1 h
# [20] = test system: Mus musculus; test: Toxicity in athymic nu/nu Harlan mouse xenografted with human A2780 cells assessed as body weight loss at 10 mg/kg, ip bid administered for 8 consecutive days measured through out study; assay type: organism-based; conditions: in vivo
# [21] = test system: Liver; test: Stability in human liver microsomes assessed as mixed function oxidase mediated compound cleavage after 60 mins in presence of NADPH-regenerating system by LC-UV analysis; assay type: ADME, microsome; conditions: 1 h; outline: as §2
# [22] = test system: Mus musculus; test: In vivo inhibition of NAMPT in DNBS-induced BALB/c mouse colitis model assessed as reduction in mucosal congestion at 20 mg/kg, ip bid administered for 3 days post DNBS challenge; assay type: functional, organism-based
# [23] = test system: Mus musculus; test: Downregulation of NAMPT expression in DNBS-induced BALB/c mouse colitis model at 20 mg/kg, ip bid administered for 3 days post DNBS challenge by Western blot analysis; assay type: functional, organism-based
# [24] = test system: Mus musculus; test: In vivo inhibition of NAMPT in DNBS-induced BALB/c mouse colitis model assessed as reduction in hemorrhagic ulcerations at 20 mg/kg, ip bid administered for 3 days post DNBS challenge; assay type: functional, organism-based
# [25] = Drug metabolism in Wistar Han rat liver microsomes assessed as mixed function oxidase mediated compound cleavage by measuring compound remaining after 60 mins in presence of NADPH-regenerating system by LC-UV analysis; assay type: ADME; conditions: read-out: Stability; outline: as §2
# [26] = test system: Mus musculus; test: In vivo inhibition of NAMPT in DNBS-induced BALB/c mouse colitis model assessed as reduction in erosion at 20 mg/kg, ip bid administered for 3 days post DNBS challenge; assay type: functional, organism-based
# [27] = Clearance in athymic Nu/Nu Harlan mouse at 10 mg/kg, iv administered as single dose up to 24 hrs by LC-ESI-MS analysis; assay type: ADME, organism-based; conditions: in vivo
# [28] = test system: Liver; test: Drug level in human liver microsomes treated with N-(7-(4-(Pyridin-3-yl)-1H-1,2,3-triazol-1-yl)heptyl)-[1,1'-biphenyl]-2-carboxamide after 60 mins in presence of NADPH-regenerating system by LC-UV analysis; assay type: ADME, microsome; outline: as §2
# [29] = test system: Liver; test: Drug level in Wistar Han rat liver microsomes treated with N-(7-(4-(Pyridin-3-yl)-1H-1,2,3-triazol-1-yl)heptyl)-[1,1'-biphenyl]-2-carboxamide after 60 mins in presence of NADPH-regenerating system by LC-UV analysis; assay type: ADME, microsome; outline: as §2
# [30] = test system: Liver; test: Drug metabolism in Wistar Han rat liver microsomes assessed as aliphatic hydroxylation of paraffin linkers by LC-ESI-MS or LC-UV analysis; assay type: ADME, microsome; outline: as §1
# [31] = test system: Liver; test: Drug metabolism in human liver microsomes assessed as aliphatic hydroxylation of paraffin linkers by LC-ESI-MS or LC-UV analysis; assay type: ADME, microsome; outline: as §1
# [32] = test system: Liver; test: Drug metabolism in human liver microsomes assessed as aromatic hydroxylation of biphenyl moiety by LC-ESI-MS or LC-UV analysis; assay type: ADME, microsome; outline: as §1
# [33] = test system: Liver; test: Drug metabolism in Wistar Han rat liver microsomes assessed as oxidative N-dealkylation by LC-ESI-MS or LC-UV analysis; assay type: ADME, microsome; outline: as §1
# [34] = test system: Liver; test: Drug metabolism in human liver microsomes assessed as oxidative N-dealkylation by LC-ESI-MS or LC-UV analysis; assay type: ADME, microsome; outline: as §1
# [35] = test system: Liver; test: Drug metabolism in Wistar Han rat liver microsomes assessed as aromatic hydroxylation of biphenyl moiety by LC-ESI-MS or LC-UV analysis; assay type: ADME, microsome; outline: as §1
# [36] = molecular target: Nicotinamide phosphoribosyltransferase (Homo sapiens, UniProt P43490); test: Inhibition of NAMPT in human Jurkat T cells assessed as reduction in NAD levels; assay type: cell-based
# Sequence of Nicotinamide phosphoribosyltransferase (Homo sapiens, UniProt P43490) (P43490 whole entry): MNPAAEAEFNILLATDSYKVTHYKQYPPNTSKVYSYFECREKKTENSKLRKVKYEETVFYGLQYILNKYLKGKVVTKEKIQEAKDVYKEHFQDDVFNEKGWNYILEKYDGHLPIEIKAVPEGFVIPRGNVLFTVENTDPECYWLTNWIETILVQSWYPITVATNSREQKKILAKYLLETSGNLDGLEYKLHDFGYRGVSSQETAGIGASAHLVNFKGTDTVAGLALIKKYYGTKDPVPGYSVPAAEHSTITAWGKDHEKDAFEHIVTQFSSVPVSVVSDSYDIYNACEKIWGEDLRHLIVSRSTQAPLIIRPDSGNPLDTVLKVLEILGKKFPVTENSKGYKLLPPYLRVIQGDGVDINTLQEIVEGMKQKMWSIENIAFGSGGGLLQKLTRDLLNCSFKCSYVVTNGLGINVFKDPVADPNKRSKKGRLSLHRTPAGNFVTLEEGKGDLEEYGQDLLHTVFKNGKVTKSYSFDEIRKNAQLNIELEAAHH
# [37] = test system: Liver; test: Drug metabolism in Wistar Han rat liver microsomes assessed as compound hydrolysis by measuring 2-aminobiphenyl formation after 60 mins by LC-ESI-MS analysis; assay type: ADME, microsome; conditions: 1 h
# Outline: (§3)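 Hydrolytic metabolites were identified by LC-ESI-MSn after 60 min at 37 °C. Incubations used 50 μM substrate with rat or human liver microsomes (1.0 mg/ml) in 50 mM Tris-HCl pH 7.4, 3.3 mM MgCl2 and 1% acetonitrile. Samples without the NADPH-regenerating system were also run, and residual substrate in them was measured.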
# [38] = test system: Liver; test: Drug metabolism in human liver microsomes assessed as compound hydrolysis by measuring 2-aminobiphenyl formation after 60 mins by LC-ESI-MS analysis; assay type: ADME, microsome; conditions: 1 h; outline: as §3
# [39] = test system: Liver; test: Drug metabolism in Wistar Han rat liver microsomes assessed as compound hydrolysis by measuring 8-(4-(pyridin-3-yl)-1H-1,2,3-triazol-1-yl)octanoic acid formation after 60 mins by LC-ESI-MS analysis; assay type: ADME, microsome; outline: as §3
# [40] = test system: Liver; test: Drug metabolism in human liver microsomes assessed as compound hydrolysis by measuring 8-(4-(pyridin-3-yl)-1H-1,2,3-triazol-1-yl)octanoic acid formation after 60 mins by LC-ESI-MS analysis; assay type: ADME, microsome; outline: as §3
compound,measurement,setting,value
O=C(/C=C/c1cccnc1)NCCCCC1CCN(C(=O)c2ccccc2)CC1 [DAPORINAD],half-life,[1],22.2 min
same,inhibition,[2],Active
same,EC50,[3],3.4 nM
same,Activity,[4],Active
same,inhibition,[5],Active
same,inhibition,[6],Active
same,Drug metabolism,[7],Metabolite_Detected
same,Vd,[8],0.8 L/kg
same,Drug metabolism,[9],Metabolite_Detected
same,Stability,[10],Stable
same,AUC at 24 h,[11],6470 ng·h/mL
same,IC50,[12],4.9 nM
same,Drug metabolism,[13],Metabolite_Detected
same,Stability,[14],Stable
same,remaining at 1 h,[15],92%
same,IC50,[16],4.2 nM
same,solubility,[17],Soluble
same,Activity,[18],Active
same,Stability,[19],Stable
same,Activity,[20],Non-Toxic
same,Stability,[21],Stable
same,inhibition,[22],Active
same,inhibition,[23],Active
same,inhibition,[24],Active
same,remaining at 1 h,[25],62%
same,inhibition,[26],Active
same,clearance,[27],22.8 mL/min/kg
NC(=O)c1ccccc1-c1ccccc1,Drug metabolism,[28],Metabolite_Detected
same,Drug metabolism,[29],Metabolite_Detected
O=C(O)CCCCCCn1cc(-c2cccnc2)nn1,Drug metabolism,[28],Metabolite_Detected
same,Drug metabolism,[29],Metabolite_Detected
O=C(NCCCCCCCn1cc(-c2cccnc2)nn1)c1ccccc1-c1ccccc1,Drug metabolism,[30],Metabolite_Detected
same,EC50,[3],5.8 nM
same,Drug metabolism,[31],Metabolite_Detected
same,Stability,[10],Stable
same,Drug metabolism,[32],Metabolite_Detected
same,Drug metabolism,[33],Metabolite_Detected
same,IC50,[12],3.1 nM
same,Stability,[14],Stable
same,remaining at 1 h,[15],88%
same,Stability,[19],Stable
same,Stability,[21],Stable
same,Drug metabolism,[34],Metabolite_Detected
same,remaining at 1 h,[25],45%
same,Drug metabolism,[35],Metabolite_Detected
same,IC50,[36],4.9 nM
O=C(CCCCCCCn1cc(-c2cccnc2)nn1)Nc1ccccc1-c1ccccc1,Drug metabolism,[37],Metabolite_Detected
same,Drug metabolism,[38],Metabolite_Detected
same,Drug metabolism,[39],Metabolite_Detected
same,remaining at 1 h,[15],45%
same,Drug metabolism,[40],Metabolite_Detected
same,remaining at 1 h,[25],26%
